≈ marks a conversion by molar mass, not a printed value. Calls of active or inactive are those of the source.
Tests used:
Micrococcus luteus [1] = assay: Antibacterial activity against Micrococcus luteus ATCC 4698 by broth microdilution method; type: functional; settings: NCTC 2665
Method in brief: (§1)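 Broth microdilution per NCCLS. Compounds dissolved in DMSO as 10 mg/mL stock, diluted in Mueller Hinton broth (bacteria) or Sabouraud dextrose broth (fungi). Amikacin served as the positive control for bacteria and nystatin for fungi.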

Clostridium sporogenes = assay: Antibacterial activity against Clostridium sporogenes ATCC 19404 by broth microdilution method; type: functional; method in brief: as §1
Escherichia coli = assay: Antibacterial activity against Escherichia coli ATCC 25922 by broth microdilution method; type: functional; method in brief: as §1
Proteus hauseri = assay: Antibacterial activity against Proteus hauseri ATCC 13315 by broth microdilution method; type: functional; method in brief: as §1
Salmonella enteritidis = assay: Antibacterial activity against Salmonella enterica subsp. enterica serovar Enteritidis ATCC 13076 by broth microdilution method; type: functional; method in brief: as §1
Pseudomonas aeruginosa = assay: Antibacterial activity against Pseudomonas aeruginosa ATCC 9027 by broth microdilution method; type: functional; method in brief: as §1
Candida albicans = assay: Antifungal activity against Candida albicans ATCC 10231 by broth microdilution method; type: functional; method in brief: as §1
Saccharomyces cerevisiae = assay: Antifungal activity against Saccharomyces cerevisiae ATCC 9763 by broth microdilution method; type: functional; method in brief: as §1
Aspergillus brasiliensis = assay: Antifungal activity against Aspergillus brasiliensis ATCC 16404 by broth microdilution method; type: functional; method in brief: as §1
NCI-H460 [2] = assay: Induction of apoptosis in human NCI-H460 cells assessed as live cells at 25 uM after 72 hrs by annexin-V/propidium iodide staining-based flow cytometric analysis (reference value: 98.3%); type: functional
NCI-H460 [3] = assay: Induction of apoptosis in human NCI-H460 cells assessed as early apoptotic cells at 25 uM after 72 hrs by annexin-V/propidium iodide staining-based flow cytometric analysis (reference value: 0.3%); type: functional
NCI-H460 [4] = assay: Induction of apoptosis in human NCI-H460 cells assessed as late apoptotic/necrotic cells at 25 uM after 72 hrs by annexin-V/propidium iodide staining-based flow cytometric analysis (reference value: 0.2%); type: functional
NCI-H460 [5] = assay: Induction of apoptosis in human NCI-H460 cells assessed as dead cells at 25 uM after 72 hrs by annexin-V/propidium iodide staining-based flow cytometric analysis (reference value: 1.2%); type: functional
NCI-H460 [6] = assay: Induction of apoptosis in multidrug resistant human NCI-H460 cells assessed as live cells at 25 uM after 72 hrs by annexin-V/propidium iodide staining-based flow cytometric analysis (reference value: 96.4%); type: functional
NCI-H460 [7] = assay: Induction of apoptosis in multidrug resistant human NCI-H460 cells assessed as early apoptotic cells at 25 uM after 72 hrs by annexin-V/propidium iodide staining-based flow cytometric analysis (reference value: 1.1%); type: functional
NCI-H460 [8] = assay: Induction of apoptosis in multidrug resistant human NCI-H460 cells assessed as late apoptotic/necrotic cells at 25 uM after 72 hrs by annexin-V/propidium iodide staining-based flow cytometric analysis (reference value: 1%); type: functional
NCI-H460 [9] = assay: Induction of apoptosis in multidrug resistant human NCI-H460 cells assessed as dead cells at 25 uM after 72 hrs by annexin-V/propidium iodide staining-based flow cytometric analysis (reference value: 1.5%); type: functional
[10] = Induction of apoptosis in human HaCaT cells assessed as live cells at 25 uM after 72 hrs by annexin-V/propidium iodide staining-based flow cytometric analysis (reference value: 96.8%); type: cell-based; settings: read-out: Activity
HaCaT [11] = assay: Induction of apoptosis in human HaCaT cells assessed as early apoptotic cells at 25 uM after 72 hrs by annexin-V/propidium iodide staining-based flow cytometric analysis (reference value: 0.2%); type: cell-based
HaCaT [12] = assay: Induction of apoptosis in human HaCaT cells assessed as late apoptotic/necrotic cells at 25 uM after 72 hrs by annexin-V/propidium iodide staining-based flow cytometric analysis (reference value: 0.2%); type: cell-based
HaCaT [13] = assay: Induction of apoptosis in human HaCaT cells assessed as dead cells at 25 uM after 72 hrs by annexin-V/propidium iodide staining-based flow cytometric analysis (reference value: 2.8%); type: cell-based
Kocuria rhizophila = assay: Antibacterial activity against Kocuria rhizophila ATCC 9341 by broth microdilution method; type: functional; settings: DC2201; method in brief: as §1
NCI-H460 [14] = assay: Cytotoxicity against human NCI-H460 cells after 72 hrs by MTT assay; type: functional, cell-based; settings: NCI-H460, 72 h
Method in brief: (§2)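 Seeding in 96-well plates at 1000 (NCI-H460), 2000 (NCI-H460/R) or 4000 (HaCaT) cells/well, treated after 24 h for 72 h. MTT at 0.4 mg/mL final, 4 h at 37 °C. Formazan dissolved in DMSO, absorbance read at 540 nm. Inhibition % = (1 − A treated/A untreated)×100. IC30 and IC50 obtained by linear regression.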

NCI-H460 [15] = assay: Cytotoxicity against multidrug resistant human NCI-H460 cells after 72 hrs by MTT assay; type: functional, cell-based; settings: NCI-H460, 72 h; method in brief: as §2
HaCaT [16] = assay: Cytotoxicity against human HaCaT cells after 72 hrs by MTT assay; type: cell-based; settings: for IC50: Homo sapiens, HaCaT; for IC30: human, hacat; method in brief: as §2
[17] = Selectivity ratio of IC30/IC50 for human HaCaT cells to IC30/IC50 for human NCI-H460 cells; type: ADME, cell-based; settings: HaCaT cells versus NCI-H460 cells
Method in brief: (§3)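 Fold threshold of 1.5 used to call selectivity to cancer cells, resistance, or selectivity to MDR cells.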

[18] = Selectivity ratio of IC30/IC50 for human HaCaT cells to IC30/IC50 for multidrug resistant human NCI-H460 cells; type: ADME, cell-based; settings: HaCaT cells versus multidrug resistant NCI-H460 cells; method in brief: as §3
NCI-H460 [19] = assay: Induction of superoxide anion generation in multidrug resistant human NCI-H460 cells at 25 uM after 72 hrs by DHE staining-based flow cytometric analysis relative to control; type: functional, cell-based
Method in brief: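 Seeded as for cell death (50,000 or 100,000 cells/well), treated 72 h at 25 µM, with CDDP 5 µM as control. Adherent cells trypsinized and loaded with 1 µM DHE for 30 min at 37 °C in the dark, then washed twice in PBS. Flow cytometry at ex 488/em 585 nm (FL2-H). Mean fluorescence intensity corrected for autofluorescence and compared with untreated control.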

Staphylococcus aureus = assay: Antibacterial activity against Staphylococcus aureus ATCC 6538 by broth microdilution method; type: functional; method in brief: as §1
Bacillus spizizenii = assay: Antibacterial activity against Bacillus subtilis ATCC 6633 by broth microdilution method; type: functional; method in brief: as §1
Micrococcus luteus [20] = assay: Antibacterial activity against Micrococcus luteus ATCC 10240 by broth microdilution method; type: functional; method in brief: as §1
NCI-H460 [21] = assay: Selectivity ratio of IC30/IC50 for human NCI-H460 cells to IC30/IC50 for multidrug resistant human NCI-H460 cells; type: functional; method in brief: as §3

| Structure (SMILES) | MIC (Micrococcus luteus [1]) | MIC (Clostridium sporogenes) | MIC (Escherichia coli) | MIC (Proteus hauseri) | MIC (Salmonella enteritidis) | MIC (Pseudomonas aeruginosa) | MIC (Candida albicans) | MIC (Saccharomyces cerevisiae) | MIC (Aspergillus brasiliensis) | IC30 (NCI-H460 [14]) | IC50 (NCI-H460 [14]) | IC30 (NCI-H460 [15]) | IC50 (NCI-H460 [15]) | IC50 (HaCaT [16]) | IC30 (HaCaT [16]) | selectivity ratio [17] | selectivity ratio [18] | MIC (Staphylococcus aureus) | MIC (Bacillus spizizenii) | MIC (Micrococcus luteus [20]) | further results |
| --- | --- | --- | --- | --- | --- | --- | --- | --- | --- | --- | --- | --- | --- | --- | --- | --- | --- | --- | --- | --- | --- |
| CCCCCCCCNC1=CC(=O)C(C(C)(C)C)=CC1=O | 4300 µM (≈ 1250 µg/mL) | 2150 µM (≈ 626 µg/mL) | 4300 µM (≈ 1250 µg/mL) | 2150 µM (≈ 626 µg/mL) | 2150 µM (≈ 626 µg/mL) | 2150 µM (≈ 626 µg/mL) | 4300 µM (≈ 1250 µg/mL) | 4300 µM (≈ 1250 µg/mL) | 2150 µM (≈ 626 µg/mL) | 18 µM | 70 µM | 21 µM | 65 µM | > 100 µM | > 100 µM | ≤ 1.5 | ≤ 1.5 | 4300 µM (≈ 1250 µg/mL) | 4300 µM (≈ 1250 µg/mL) | 2150 µM (≈ 626 µg/mL) | Activity (NCI-H460 [2]): 80.9%; Activity (NCI-H460 [3]): 0.1%; Activity (NCI-H460 [4]): 1.7%; Activity (NCI-H460 [5]): 17.3%; Activity (NCI-H460 [6]): 83.9%; Activity (NCI-H460 [7]): 0.2%; Activity (NCI-H460 [8]): 1.9%; Activity (NCI-H460 [9]): 14%; viability at 72 h, 25 µM [10]: 93.8%; Activity (HaCaT [11]): 0%; Activity (HaCaT [12]): 0.5%; Activity (HaCaT [13]): 5.7%; MIC (Kocuria rhizophila): 4300 µM (≈ 1250 µg/mL); Activity (NCI-H460 [19]): inactive |
| CC(C)(C)C1=CC(=O)C=C(NCc2ccccc2)C1=O | 4650 µM (≈ 1250 µg/mL) | 2320 µM (≈ 626 µg/mL) | 9 µM (≈ 2.42 µg/mL) | – | 4650 µM (≈ 1250 µg/mL) | 2320 µM (≈ 626 µg/mL) | 2320 µM (≈ 626 µg/mL) | 2320 µM (≈ 626 µg/mL) | 2320 µM (≈ 626 µg/mL) | 5 µM | 14 µM | 3 µM | 10 µM | 21 µM | 12 µM | ≤ 1.5 | ≤ 1.5 | 9 µM (≈ 2.42 µg/mL) | 2320 µM (≈ 626 µg/mL) | 9 µM (≈ 2.42 µg/mL) | selectivity ratio (NCI-H460 [21]): <=1.5 |
| CC(C)(C)C1=CC(=O)C(NCc2ccccc2)=CC1=O | 2320 µM (≈ 626 µg/mL) | 2320 µM (≈ 626 µg/mL) | 36 µM (≈ 9.7 µg/mL) | 2320 µM (≈ 626 µg/mL) | 4650 µM (≈ 1250 µg/mL) | 4650 µM (≈ 1250 µg/mL) | – | – | – | 13 µM | 19 µM | 5 µM | 15 µM | 28 µM | 12 µM | ≤ 1.5 | ≤ 1.5 | 72 µM (≈ 19.4 µg/mL) | 4650 µM (≈ 1250 µg/mL) | 18 µM (≈ 4.85 µg/mL) | MIC (Kocuria rhizophila): 4650 µM (≈ 1250 µg/mL); selectivity ratio (NCI-H460 [21]): <=1.5 |

Source: ChEMBL document CHEMBL3822380, “Simple avarone mimetics as selective agents against multidrug resistant cancer cells” (Eur J Med Chem, 2016)
